Experimental data taken from ChEMBL document CHEMBL1126849, “Synthesis of A-ring fluorinated derivatives of (17 alpha,20E/Z)-[125I]iodovinylestradiols: effect on receptor binding and receptor-mediated target tissue uptake” (J Med Chem, 1993).

How the values were obtained:
Rattus norvegicus [1] = assay: Biodistribution in blood of immature female rat after 12 hour administration of 3 micro Ci (111 kBq) in the absence of 60 microg estradiol; type: ADME, organism-based; conditions: in vivo
Method in brief: (§1)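 Immature female Long Evans rats (21–24 days, 45–70 g), unanesthetized in retention cages, given 3 µCi (111 kBq) 125I-labeled steroid i.v. via lateral tail vein. Vehicle was ethanol diluted in saline containing 1% Tween-80, giving 9% ethanol final. The blocking group received 60 µg unlabeled estradiol co-injected. Rats were killed under ether by axillary bleeding, and tissues were KCl-washed and gamma-counted. Data are %ID/g, mean ± SE, n=3–5.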

Rattus norvegicus [2] = assay: Biodistribution in kidney of immature female rat after 1 hr administration of 3 micro Ci (111 kBq) in the presence of (+E2); type: ADME, organism-based; conditions: in vivo; method in brief: as §1
Rattus norvegicus [3] = assay: Biodistribution in lungs of immature female rat after 12 hour administration of 3 micro Ci (111 kBq) in the absence of 60 microg estradiol; type: ADME, organism-based, Lung; conditions: in vivo
Method in brief: (§2)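 Immature female Long Evans rats (21–24 days, 45–70 g), three to five per group, given 125I-labeled steroid (3 μCi, 111 kBq) by lateral tail vein without anesthesia. Vehicle: ethanol diluted in saline with 1% Tween-80, final ethanol 9%, 0.22 μm filtered. +E2 groups received 60 μg unlabeled estradiol co-injected. Killed under ether at set times; tissues KCl-washed, blotted, weighed, gamma counted; %ID/g, mean with SE.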

Rattus norvegicus [4] = assay: Biodistribution in blood of immature female rat after 3 hour administration of 3 micro Ci (111 kBq) in the absence of 60 microg estradiol; type: ADME, organism-based; conditions: in vivo; method in brief: as §1
Rattus norvegicus [5] = assay: Biodistribution in muscle of immature female rat after 1 hr administration of 3 micro Ci (111 kBq) in the presence of (+E2); type: ADME, organism-based, Muscle tissue; conditions: in vivo; method in brief: as §2
Rattus norvegicus [6] = assay: Biodistribution in uterus / blood of immature female rat after 3 hour administration of 3 micro Ci (111 kBq) in the absence of 60 microg estradiol; type: ADME, organism-based; conditions: in vivo
Method in brief: (§3)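 Same in vivo procedure: immature female Long Evans rats (21–24 days), three to five per group, 3 μCi (111 kBq) tracer i.v. via tail vein in 9% ethanol/saline/1% Tween-80, ± 60 μg estradiol co-injected at 1 h. Uterus %ID/g (gamma counting) divided by blood, or by nontarget organ (muscle, spleen, lungs), %ID/g to give ratios.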

Rattus norvegicus [7] = assay: Biodistribution in uterus of immature female rat after 5 hour administration of 3 micro Ci (111 kBq) in the absence of 60 microg estradiol; type: ADME, organism-based; conditions: in vivo
Method in brief: (§4)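 Immature female Long Evans rats (21–24 days, 45–70 g), 3–5 per group, unanesthetized in retention cages, given 3 μCi (111 kBq) 125I-labeled steroid by lateral tail vein. Vehicle: ethanol diluted with saline containing 1% Tween-80, final ethanol 9%. +E2 group co-injected 60 μg unlabeled estradiol (1 h only). Killed under ether; tissues KCl-washed, weighed, gamma-counted. Output: %ID/g (mean, SE) and uterus to blood or nontarget (muscle, spleen, lungs) ratios.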

Rattus norvegicus [8] = assay: Biodistribution in muscle of immature female rat after 1 hr administration of 3 micro Ci (111 kBq) in the absence of 60 microg estradiol; type: ADME, organism-based, Muscle tissue; conditions: in vivo; method in brief: as §2
Rattus norvegicus [9] = assay: Biodistribution in spleen of immature female rat after 1 hr administration of 3 micro Ci (111 kBq) in the absence of 60 microg estradiol; type: ADME, organism-based; conditions: in vivo; method in brief: as §2
Rattus norvegicus [10] = assay: Biodistribution in kidney of immature female rat after 12 hour administration of 3 micro Ci (111 kBq) in the absence of 60 microg estradiol; type: ADME, organism-based; conditions: in vivo; method in brief: as §1
Rattus norvegicus [11] = assay: Biodistribution in lungs of immature female rat after 1 hr administration of 3 micro Ci (111 kBq) in the presence of (+E2); type: ADME, organism-based, Lung; conditions: in vivo; method in brief: as §1
Rattus norvegicus [12] = assay: Biodistribution in muscle of immature female rat after 12 hour administration of 3 micro Ci (111 kBq) in the absence of 60 microg estradiol; type: ADME, organism-based, Muscle tissue; conditions: in vivo; method in brief: as §2
Rattus norvegicus [13] = assay: Biodistribution in thyroid of immature female rat after 1 hr administration of 3 micro Ci (111 kBq) in the absence of 60 microg estradiol; type: ADME, organism-based, Thyroid gland; conditions: in vivo; method in brief: as §2
Rattus norvegicus [14] = assay: Biodistribution in kidney of immature female rat after 3 hour administration of 3 micro Ci (111 kBq) in the absence of 60 microg estradiol; type: ADME, organism-based; conditions: in vivo; method in brief: as §1
Rattus norvegicus [15] = assay: Biodistribution in uterus / blood of immature female rat after 1 hr administration of 3 micro Ci (111 kBq) in the absence of 60 microg estradiol; type: ADME, organism-based; conditions: in vivo; method in brief: as §3
Rattus norvegicus [16] = assay: Biodistribution in thyroid of immature female rat after 1 hr administration of 3 micro Ci (111 kBq) in the presence of (+E2); type: ADME, organism-based, Thyroid gland; conditions: in vivo; method in brief: as §2
Rattus norvegicus [17] = assay: Biodistribution in lungs of immature female rat after 1 hr administration of 3 micro Ci (111 kBq) in the absence of 60 microg estradiol; type: ADME, organism-based, Lung; conditions: in vivo; method in brief: as §1
Rattus norvegicus [18] = assay: Biodistribution in liver of immature female rat after 3 hour administration of 3 micro Ci (111 kBq) in the absence of 60 microg estradiol; type: ADME, organism-based; conditions: in vivo; method in brief: as §1
Rattus norvegicus [19] = assay: Biodistribution in fat of immature female rat after 5 hour administration of 3 micro Ci (111 kBq) in the absence of 60 microg estradiol; type: ADME, organism-based, Adipose tissue; conditions: in vivo; method in brief: as §1
Rattus norvegicus [20] = assay: Biodistribution in uterus / spleen, muscle, lungs of immature female rat after 1 hr administration of 3 micro Ci (111 kBq) in the absence of 60 microg estradiol; type: ADME, organism-based; conditions: in vivo; method in brief: as §3
Rattus norvegicus [21] = assay: Biodistribution in fat of immature female rat after 3 hour administration of 3 micro Ci (111 kBq) in the absence of 60 microg estradiol; type: ADME, organism-based, Adipose tissue; conditions: in vivo; method in brief: as §1
Rattus norvegicus [22] = assay: Biodistribution in uterus / blood of immature female rat after 5 hour administration of 3 micro Ci (111 kBq) in the absence of 60 microg estradiol; type: ADME, organism-based; conditions: in vivo; method in brief: as §3
Rattus norvegicus [23] = assay: Biodistribution in liver of immature female rat after 1 hr administration of 3 micro Ci (111 kBq) in the absence of 60 microg estradiol; type: ADME, organism-based; conditions: in vivo; method in brief: as §1
[24] = target: Estrogen receptor (Mus musculus) (UniProt O08537+P19785); assay: Relative binding affinity (RBA) against murine cytoplasmic estrogen receptor incubated at 0-4 degree Celsius for 18 hours; type: protein assay
Method in brief: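 Competitive binding on murine uterine cytoplasmic extract with 20 nM [3H]estradiol and competitor steroids at 2 nM–20 μM, incubated 18 h at 0–4 °C. RBA = 100 × ratio of […] concentration giving 50% competition for specific binding. Mean of three experiments with SD.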

Rattus norvegicus [25] = assay: Biodistribution in uterus of immature female rat after 3 hour administration of 3 micro Ci (111 kBq) in the absence of 60 microg estradiol; type: ADME, organism-based; conditions: in vivo; method in brief: as §4
Rattus norvegicus [26] = assay: Biodistribution in lungs of immature female rat after 3 hour administration of 3 micro Ci (111 kBq) in the absence of 60 microg estradiol; type: ADME, organism-based, Lung; conditions: in vivo; method in brief: as §2
Rattus norvegicus [27] = assay: Biodistribution in uterus of immature female rat after 1 hr administration of 3 micro Ci (111 kBq) in the absence of 60 microg estradiol; type: ADME, organism-based; conditions: in vivo; method in brief: as §4
Rattus norvegicus [28] = assay: Biodistribution in muscle of immature female rat after 3 hour administration of 3 micro Ci (111 kBq) in the absence of 60 microg estradiol; type: ADME, organism-based, Muscle tissue; conditions: in vivo; method in brief: as §2
Rattus norvegicus [29] = assay: Biodistribution in fat of immature female rat after 1 hr administration of 3 micro Ci (111 kBq) in the absence of 60 microg estradiol; type: ADME, organism-based, Adipose tissue; conditions: in vivo; method in brief: as §1
Rattus norvegicus [30] = assay: Biodistribution in blood of immature female rat after 1 hr administration of 3 micro Ci (111 kBq) in the absence of 60 microg estradiol; type: ADME, organism-based; conditions: in vivo; method in brief: as §1

Chain of Estrogen receptor (Mus musculus) (O08537 whole entry, looked up): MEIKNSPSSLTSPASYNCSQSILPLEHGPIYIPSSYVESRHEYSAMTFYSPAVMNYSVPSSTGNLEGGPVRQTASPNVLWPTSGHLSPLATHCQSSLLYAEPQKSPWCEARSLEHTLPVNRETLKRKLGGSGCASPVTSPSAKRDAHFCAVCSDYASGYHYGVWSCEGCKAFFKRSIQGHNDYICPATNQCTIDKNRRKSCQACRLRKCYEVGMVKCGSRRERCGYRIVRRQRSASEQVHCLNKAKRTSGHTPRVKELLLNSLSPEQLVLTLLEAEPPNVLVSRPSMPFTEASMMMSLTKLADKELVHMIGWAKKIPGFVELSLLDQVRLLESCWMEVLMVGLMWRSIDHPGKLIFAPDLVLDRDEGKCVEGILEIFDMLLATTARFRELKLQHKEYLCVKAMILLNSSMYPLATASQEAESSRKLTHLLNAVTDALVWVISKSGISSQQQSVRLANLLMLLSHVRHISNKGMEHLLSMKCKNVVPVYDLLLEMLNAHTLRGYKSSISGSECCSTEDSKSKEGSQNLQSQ
Chain of Estrogen receptor (Mus musculus) (P19785 whole entry, looked up): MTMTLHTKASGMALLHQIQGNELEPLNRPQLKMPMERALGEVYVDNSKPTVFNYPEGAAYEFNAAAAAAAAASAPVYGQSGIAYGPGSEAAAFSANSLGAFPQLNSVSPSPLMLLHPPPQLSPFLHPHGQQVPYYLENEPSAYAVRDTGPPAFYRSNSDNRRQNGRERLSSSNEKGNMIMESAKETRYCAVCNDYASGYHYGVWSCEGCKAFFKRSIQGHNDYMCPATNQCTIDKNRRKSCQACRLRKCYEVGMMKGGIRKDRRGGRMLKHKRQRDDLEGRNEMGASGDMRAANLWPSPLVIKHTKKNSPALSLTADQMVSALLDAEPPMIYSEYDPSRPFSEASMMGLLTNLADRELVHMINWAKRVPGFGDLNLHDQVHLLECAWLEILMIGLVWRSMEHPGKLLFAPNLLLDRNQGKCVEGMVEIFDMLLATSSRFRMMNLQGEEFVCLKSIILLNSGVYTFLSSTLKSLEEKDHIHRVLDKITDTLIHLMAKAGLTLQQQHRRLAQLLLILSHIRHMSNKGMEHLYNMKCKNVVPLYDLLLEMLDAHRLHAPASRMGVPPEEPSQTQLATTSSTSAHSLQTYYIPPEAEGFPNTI

| ID/g (Rattus norvegicus [1]) [%] | ID/g (Rattus norvegicus [2]) [%] | ID/g (Rattus norvegicus [3]) [%] | ID/g (Rattus norvegicus [4]) [%] | ID/g (Rattus norvegicus [5]) [%] | uterus to blood %ID/g ratio (unitless) (Rattus norvegicus [6]) [%] | ID/g (Rattus norvegicus [7]) [%] | ID/g (Rattus norvegicus [8]) [%] | ID/g (Rattus norvegicus [9]) [%] | ID/g (Rattus norvegicus [10]) [%] | ID/g (Rattus norvegicus [11]) [%] | ID/g (Rattus norvegicus [12]) [%] | ID/g (Rattus norvegicus [13]) [%] | ID/g (Rattus norvegicus [14]) [%] | uterus-to-blood ratio of %ID/g (Rattus norvegicus [15]) [%] | ID/g (Rattus norvegicus [16]) [%] | ID/g (Rattus norvegicus [17]) [%] | ID/g (Rattus norvegicus [19]) [%] | ID/g (Rattus norvegicus [21]) [%] | RBA [24] | SMILES | further results |
| --- | --- | --- | --- | --- | --- | --- | --- | --- | --- | --- | --- | --- | --- | --- | --- | --- | --- | --- | --- | --- | --- |
| 0.25 | 1.36 | 0.37 | 0.56 | 0.77 | 13.35 | 10.96 | 0.66 | 2.04 | 1.23 | 0.95 | 0.27 | 551 | 1.08 | 10.55 | 441 | 0.84 | 0.75 | 1.13 | 37.9 | CO[C@H]1C[C@@]2(C)[C@@H](CC[C@@]2(O)/C=C\I)[C@@H]2CCc3c(ccc(O)c3F)[C@H]21 | ID/g (Rattus norvegicus [18]): 1.21%; uterus-to-nontarget tissue uptake ratio (Rattus norvegicus [20]): 7.3%; uterus to blood ratio (Rattus norvegicus [22]): 20.08%; ID/g (Rattus norvegicus [23]): 2%; ID/g (Rattus norvegicus [25]): 7.48%; ID/g (Rattus norvegicus [26]): 0.66%; ID/g (Rattus norvegicus [27]): 6.87%; ID/g (Rattus norvegicus [28]): 0.48%; ID/g (Rattus norvegicus [29]): 1.43%; ID/g (Rattus norvegicus [30]): 0.66% |
| 0.17 | 1.82 | 0.23 | 0.32 | 0.97 | 17.28 | 6.44 | 0.75 | 0.68 | 0.32 | 1.86 | 0.16 | 61 | 0.95 | 12.53 | 56 | 1.47 | 4.59 | 4 | 36.4 | C[C@@H]1Cc2c(ccc(O)c2F)[C@H]2CC[C@@]3(C)[C@@H](CC[C@@]3(O)/C=C/I)[C@H]12 | ID/g (Rattus norvegicus [18]): 3.44%; uterus-to-nontarget tissue uptake ratio (Rattus norvegicus [20]): 5.03%; uterus to blood ratio (Rattus norvegicus [22]): 16.4%; ID/g (Rattus norvegicus [23]): 4.36%; ID/g (Rattus norvegicus [25]): 5.29%; ID/g (Rattus norvegicus [26]): 0.93%; ID/g (Rattus norvegicus [27]): 4.71%; ID/g (Rattus norvegicus [28]): 0.43%; ID/g (Rattus norvegicus [29]): 0.03%; ID/g (Rattus norvegicus [30]): 0.38% |
| – | – | – | – | – | – | – | – | – | – | – | – | – | – | – | – | – | – | – | 27.9 | CO[C@H]1C[C@@]2(C)[C@@H](CC[C@@]2(O)/C=C\I)[C@@H]2CCc3cc(O)c(F)cc3[C@H]21 | – |
| 0.08 | 0.66 | 0.1 | 0.42 | 0.54 | 1.4 | 0.34 | 0.73 | 0.57 | 0.06 | 0.93 | 0.03 | 27 | 0.47 | 2.21 | 22 | 1 | 2.39 | 3.17 | 6.2 | C[C@]12CC[C@@H]3c4cc(F)c(O)cc4CC[C@H]3[C@@H]1CC[C@@]2(O)/C=C/I | uterus to blood ratio (Rattus norvegicus [22]): 1.15%; ID/g (Rattus norvegicus [23]): 3.95%; ID/g (Rattus norvegicus [25]): 0.53%; ID/g (Rattus norvegicus [26]): 0.48%; ID/g (Rattus norvegicus [27]): 1%; ID/g (Rattus norvegicus [28]): 0.37%; ID/g (Rattus norvegicus [29]): 3.45%; ID/g (Rattus norvegicus [30]): 0.53% |
